# Source: ChEMBL document CHEMBL3286386, “One-pot synthesis of vinca alkaloids-phomopsin hybrids” (J Med Chem, 2014)
# Experiments:
# [1] = Inhibition of sheep brain tubulin assembly by UV-spectrophotometry; set-up: species or system Ovis aries
# Outline: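 Microtubule assembly run at 3 mg/mL tubulin; IC50 defined as the concentration inhibiting the rate of assembly by 50%.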
# [2] = Antiproliferative activity against human U87 cells after 72 hrs; format: functional, cell-based, U-87MG ATCC; details: U-87 MG
# Outline: (§1)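 Cells exposed to compound for 72 h; IC50 taken as the concentration giving 50% inhibition of cell proliferation.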
# K562 = experiment: Antiproliferative activity against human K562 cells after 72 hrs; format: functional, cell-based; details: K562, 72 h; outline: as §1
# MCF7 = experiment: Antiproliferative activity against human MCF7 cells after 72 hrs; format: functional, cell-based; details: MCF7, 72 h; outline: as §1
# HCT-116 = experiment: Antiproliferative activity against human HCT116 cells after 72 hrs; format: functional, cell-based; details: HCT-116, 72 h; outline: as §1
Structure (SMILES),IC50 [1],IC50 [2],IC50 (K562),IC50 (MCF7),IC50 (HCT-116)
CC[C@H](C)[C@H](NC(=O)[C@@H]1CCCN1C(=O)[C@H]1NC(=O)[C@H](C(C)C)NC(=O)[C@@H](NC)[C@@H](O)c2cc(Cl)c(O)c(c2)O[C@]1(C)CC)C(=O)NC(CC(=O)O)C(=O)O (mixture of isomers),400 nM,,,,
C=C(C)[C@@H]1NC(=O)[C@@H](NC)[C@@H](O)c2cc(Cl)c(O)c(c2)O[C@](C)(CC)[C@@H](C(=O)N2CC=C[C@H]2C(=O)N/C(C(=O)N/C(=C/C(=O)O)C(=O)O)=C(\C)CC)NC1=O [PHOMOPSIN A],560 nM,,,,
CCC1=C[C@@H]2CN(C1)Cc1c([nH]c3ccccc13)[C@@](C(=O)OC)(c1cc3c(cc1OC)N(C)[C@H]1[C@@](O)(C(=O)OC)[C@H](OC(C)=O)[C@]4(CC)C=CCN5CC[C@]31[C@@H]54)C2 [VINORELBINE],600 nM,2 nM,3.5 nM,4 nM,
CCC1=C[C@@H]2CN(C1)C[C@H](CN1CCC[C@H]1C(=O)N[C@H](C(=O)OC)[C@@H](C)CC)Cc1c([nH]c3ccccc13)[C@@](C(=O)OC)(c1cc3c(cc1OC)N(C)[C@H]1[C@@](O)(C(=O)OC)[C@H](OC(C)=O)[C@]4(CC)C=CCN5CC[C@]31[C@@H]54)C2,2700 nM,400 nM,250 nM,800 nM,1000 nM
CCC1=C[C@@H]2CN(C1)C[C@H](CN1CCC[C@H]1C(=O)OC)Cc1c([nH]c3ccccc13)[C@@](C(=O)OC)(c1cc3c(cc1OC)N(C)[C@H]1[C@@](O)(C(=O)OC)[C@H](OC(C)=O)[C@]4(CC)C=CCN5CC[C@]31[C@@H]54)C2,1000 nM,25 nM,120 nM,230 nM,700 nM
CC[C@]1(O)C[C@@H]2CN(CCc3c([nH]c4ccccc34)[C@@](C(=O)OC)(c3cc4c(cc3OC)N(C)[C@H]3[C@@](O)(C(=O)OC)[C@H](OC(C)=O)[C@]5(CC)C=CCN6CC[C@]43[C@@H]65)C2)C1 [VINBLASTINE],2100 nM,1 nM,2.7 nM,0.7 nM,
